Assay results taken from ChEMBL document CHEMBL1123812, “Pyrroloisoquinoline antidepressants. 2. In-depth exploration of structure-activity relationships” (J Med Chem, 1987).
The source made the active and inactive calls.

Key:
Mus musculus [1] = species on record: Mus musculus; assay: Antagonism of tetrabenazine (TBZ)-induced depression measured in mice by motor activity; format: functional; conditions: Mus musculus; read-out: ED50
How it was run: (§1)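 Nonfasted male Swiss Webster mice, 18–24 g, ten per dose level and in saline controls. Test compound given ip 30 min before tetrabenazine 32 mg/kg ip; dose expressed as free base. Motor activity and ptosis scored. Control response ≤90% corrected by Abbott's formula.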

[2] = biological target: D(2) dopamine receptor (Rattus norvegicus) (UniProt P61169); assay: Binding affinity towards dopamine receptor D2 at 1.0 uM concentration
D(2) dopamine receptor (Rattus norvegicus), sequence (P61169 whole entry): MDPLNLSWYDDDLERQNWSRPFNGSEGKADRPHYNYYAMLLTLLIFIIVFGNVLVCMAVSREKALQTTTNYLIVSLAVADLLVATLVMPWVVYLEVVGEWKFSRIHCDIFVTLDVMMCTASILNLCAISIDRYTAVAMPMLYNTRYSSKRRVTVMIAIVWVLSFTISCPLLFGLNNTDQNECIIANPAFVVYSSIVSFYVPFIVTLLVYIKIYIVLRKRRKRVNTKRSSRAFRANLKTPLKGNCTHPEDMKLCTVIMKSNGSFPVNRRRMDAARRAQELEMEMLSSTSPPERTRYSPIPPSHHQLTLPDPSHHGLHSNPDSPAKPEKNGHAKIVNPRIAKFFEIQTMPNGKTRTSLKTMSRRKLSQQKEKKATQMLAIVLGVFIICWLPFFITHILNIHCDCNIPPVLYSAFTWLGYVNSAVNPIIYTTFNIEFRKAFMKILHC
How it was run: (§2)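 Rat brain crude synaptic membranes in 20 mM NaHEPES pH 7.5. Ligands: α1 cortex […] 0.4 nM, nonspecific with (-)-NE 100 μM, 30 min at 25 °C. […] D2 striatum [3H]spiperone 0.05 nM with (+)-butaclamol 1 μM, 45 min at 37 °C. S1 cortex [3H]5-HT 1 nM plus glutathione and MgCl2, with 5-HT 10 μM, 20 min at 37 °C. […] Samples filtered on GF/B and counted.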

Mus musculus [3] = species on record: Mus musculus; assay: Gross behavioral effects ascertained in mice; W indicates weak stimulant or depressant activity of little significance.; format: functional, organism-based
How it was run: (§3)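 Male Swiss Webster mice, 18–24 g, three per dose, given ip doses of 1, 3, 10, 30, 100 and 300 mg/kg. Observed for gross behavior and held for 4 days. Scored as weak (W), stimulant (S), depressant (D) or convulsant (C).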

[4] = biological target: Sodium-dependent dopamine transporter (Rattus norvegicus) (UniProt P23977); assay: Inhibition of tritiated dopamine (DA) uptake at 0.1 uM concentration; format: functional
Sodium-dependent dopamine transporter (Rattus norvegicus), sequence (P23977 whole entry): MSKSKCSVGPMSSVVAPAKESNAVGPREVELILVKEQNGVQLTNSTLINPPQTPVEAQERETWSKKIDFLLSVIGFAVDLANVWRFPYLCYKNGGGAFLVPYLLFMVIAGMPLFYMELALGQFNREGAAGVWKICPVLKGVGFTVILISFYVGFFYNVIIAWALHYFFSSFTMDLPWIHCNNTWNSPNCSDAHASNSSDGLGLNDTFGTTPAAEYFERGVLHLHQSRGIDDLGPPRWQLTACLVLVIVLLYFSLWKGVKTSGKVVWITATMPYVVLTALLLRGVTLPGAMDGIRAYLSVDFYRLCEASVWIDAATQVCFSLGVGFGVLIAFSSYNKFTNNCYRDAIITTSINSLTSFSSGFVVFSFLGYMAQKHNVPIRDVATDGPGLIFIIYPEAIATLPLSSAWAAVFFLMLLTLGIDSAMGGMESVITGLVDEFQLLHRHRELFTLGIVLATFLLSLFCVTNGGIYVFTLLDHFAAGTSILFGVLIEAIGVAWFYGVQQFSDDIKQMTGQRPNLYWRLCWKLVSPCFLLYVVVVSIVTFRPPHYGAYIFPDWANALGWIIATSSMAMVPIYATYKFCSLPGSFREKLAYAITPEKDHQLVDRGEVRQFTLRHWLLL
How it was run: (§4)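 Male Wistar rat brain synaptosomes (P2 fraction): hypothalamus for NE, striatum for DA, cerebral cortex for 5-HT. Buffer is Tris- or HEPES-buffered salt medium with glucose, ascorbate and nialamide, pH 7.4 at 37 °C. Preincubated 10 min at 37 °C with compound. Uptake started with [3H]NE 100–300 nM, [3H]DA 50–300 nM or [3H]5-HT 100–200 nM, incubated 3 min (DA) or 6–10 min (NE, 5-HT). Blanks held on ice. Filtered, counted by scintillation.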

D(1A) dopamine receptor = D(1A) dopamine receptor (Rattus norvegicus, UniProt P18901); assay: Binding affinity towards Dopamine receptor D1
D(1A) dopamine receptor, sequence (P18901 whole entry): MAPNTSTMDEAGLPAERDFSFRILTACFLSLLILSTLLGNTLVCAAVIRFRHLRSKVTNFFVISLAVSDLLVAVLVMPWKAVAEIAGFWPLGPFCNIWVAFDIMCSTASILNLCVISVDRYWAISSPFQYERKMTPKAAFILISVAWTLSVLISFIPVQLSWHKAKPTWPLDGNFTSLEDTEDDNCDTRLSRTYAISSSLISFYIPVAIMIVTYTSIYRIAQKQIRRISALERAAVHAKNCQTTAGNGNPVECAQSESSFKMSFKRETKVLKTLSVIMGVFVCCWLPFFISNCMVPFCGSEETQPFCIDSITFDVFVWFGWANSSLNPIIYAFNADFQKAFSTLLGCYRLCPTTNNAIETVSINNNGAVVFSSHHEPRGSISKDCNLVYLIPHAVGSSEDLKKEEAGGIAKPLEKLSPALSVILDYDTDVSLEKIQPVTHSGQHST

[5] = biological target: Sodium-dependent serotonin transporter (Rattus norvegicus) (UniProt P31652); assay: Inhibition of tritiated serotonin(5-HT) uptake at 0.1 uM concentration; format: functional; how it was run: as §4
Sodium-dependent serotonin transporter (Rattus norvegicus), sequence (P31652 whole entry): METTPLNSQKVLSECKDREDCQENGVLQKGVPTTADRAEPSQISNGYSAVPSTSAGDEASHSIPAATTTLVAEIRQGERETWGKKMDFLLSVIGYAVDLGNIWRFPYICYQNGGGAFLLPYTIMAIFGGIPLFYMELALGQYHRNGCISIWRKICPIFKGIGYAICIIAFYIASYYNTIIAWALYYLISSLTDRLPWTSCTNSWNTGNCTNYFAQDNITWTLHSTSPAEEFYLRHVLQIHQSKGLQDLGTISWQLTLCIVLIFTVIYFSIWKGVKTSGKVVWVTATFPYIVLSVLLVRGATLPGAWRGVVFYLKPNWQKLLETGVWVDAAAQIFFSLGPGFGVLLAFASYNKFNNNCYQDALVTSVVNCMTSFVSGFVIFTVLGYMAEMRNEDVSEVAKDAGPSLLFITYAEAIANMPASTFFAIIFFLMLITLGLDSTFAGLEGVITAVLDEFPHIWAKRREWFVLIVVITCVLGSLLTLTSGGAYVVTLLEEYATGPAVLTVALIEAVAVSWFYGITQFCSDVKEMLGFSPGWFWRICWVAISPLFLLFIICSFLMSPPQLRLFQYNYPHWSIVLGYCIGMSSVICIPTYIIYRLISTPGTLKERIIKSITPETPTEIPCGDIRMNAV

Rattus norvegicus [6] = species on record: Rattus norvegicus; assay: Ability to inhibit the uptake of tritiated norepinephrine (NE) at 0.1 uM concentration; format: functional; how it was run: as §4
Mus musculus [7] = species on record: Mus musculus; assay: Antagonism of tetrabenazine (TBZ)-induced depression in mice measured for ptosis; format: functional; conditions: Mus musculus; read-out: ED50; how it was run: as §1
Mus musculus [8] = species on record: Mus musculus; assay: Gross behavioral effects ascertained in mice; D indicates significant depressant properties.; format: functional, organism-based
How it was run: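 Male Swiss Webster albino mice, 18–24 g, three per dose, given ip 1, 3, 10, 30, 100 and 300 mg/kg. Gross behaviour observed and held 4 days. Estimated LD50 range from lethality count on day 4. Scored as weak stimulant/depressant, significant stimulant, significant depressant or overt convulsant.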

[9] = biological target: D(1A) dopamine receptor (Rattus norvegicus) (UniProt P18901); assay: Binding affinity towards Dopamine receptor D1 at 1.0 uM concentration; how it was run: as §2
D(1A) dopamine receptor (Rattus norvegicus), sequence (P18901 whole entry): as the sequence (P18901 whole entry) above

[10] = biological target: Norepinephrine transporter (Rattus norvegicus, UniProt Q9WTR4); assay: Inhibition of uptake of tritiated norepinephrine (NE) in rat synaptosomes; format: subcellular, Brain
Norepinephrine transporter, sequence (Q9WTR4 whole entry): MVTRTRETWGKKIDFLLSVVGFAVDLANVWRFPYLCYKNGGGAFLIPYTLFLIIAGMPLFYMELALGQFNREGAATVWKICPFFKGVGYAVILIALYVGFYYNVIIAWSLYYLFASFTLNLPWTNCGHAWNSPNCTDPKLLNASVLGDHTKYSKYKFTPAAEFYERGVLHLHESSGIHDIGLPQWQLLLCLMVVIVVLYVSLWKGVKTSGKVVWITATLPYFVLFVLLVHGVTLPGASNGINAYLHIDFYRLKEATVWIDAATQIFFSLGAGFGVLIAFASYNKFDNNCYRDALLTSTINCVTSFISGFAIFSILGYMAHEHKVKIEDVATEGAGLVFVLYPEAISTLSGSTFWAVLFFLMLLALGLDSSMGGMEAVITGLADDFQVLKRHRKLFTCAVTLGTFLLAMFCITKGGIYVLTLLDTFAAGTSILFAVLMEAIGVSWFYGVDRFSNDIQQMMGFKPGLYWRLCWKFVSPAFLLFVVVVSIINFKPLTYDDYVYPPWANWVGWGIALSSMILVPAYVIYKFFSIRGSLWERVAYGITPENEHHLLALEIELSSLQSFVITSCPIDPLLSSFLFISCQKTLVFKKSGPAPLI

[11] = biological target: Norepinephrine transporter (Rattus norvegicus) (UniProt Q9WTR4); assay: Ability to inhibit the uptake of [3H]norepinephrine (NE) 0.1 uM concentration at rat brain synaptosomes; format: functional, subcellular; how it was run: as §4
Norepinephrine transporter (Rattus norvegicus), sequence (Q9WTR4 as listed by the source): as the sequence (Q9WTR4 whole entry) above

Rattus norvegicus [12] = species on record: Rattus norvegicus; assay: Ability to inhibit the uptake of tritiated dopamine (DA) 1 uM concentration; format: functional
How it was run: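 Rat brain synaptosomal [3H]dopamine uptake: striatal P2 fraction, test compound at 1.00 μM. Preincubated at 37 °C, then 50–300 nM [3H]DA for 3 min. Blanks on ice. Filtration and scintillation counting; percent inhibition of control uptake.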

[13] = biological target: Sodium-dependent serotonin transporter (Rattus norvegicus) (UniProt P31652); assay: Ability to inhibit the uptake of [3H]- serotonin(5-HT) 0.1 uM concentration at rat brain synaptosomes; format: functional, subcellular; how it was run: as §4
Mus musculus [14] = species on record: Mus musculus; assay: Gross behavioral effects ascertained in mice; S indicates significant stimulant properties.; format: functional, organism-based; how it was run: as §3
[15] = biological target: Adrenergic receptor alpha-2 (Rattus norvegicus) (UniProt P22086+P19328+P22909); assay: Binding affinity towards alpha-2 adrenergic receptor at 1.0 uM concentration; format: protein assay
[16] = biological target: Sodium-dependent dopamine transporter (Rattus norvegicus, UniProt P23977); assay: Inhibition of the uptake of tritiated dopamine (DA) in rat synaptosomes; format: subcellular, Brain
Sodium-dependent dopamine transporter, sequence (P23977 whole entry): as the sequence (P23977 whole entry) above

[17] = biological target: Muscarinic acetylcholine receptor (Rattus norvegicus) (UniProt P08482+P08483+P08485+P08911+P10980); assay: Binding affinity towards Muscarinic acetylcholine receptor at 1.0 uM concentration; format: protein assay
[18] = biological target: T1, Adrenergic receptor alpha-1 (Rattus norvegicus, UniProt P15823+P23944+P43140); assay: Binding affinity towards alpha-1 adrenergic receptor; format: protein assay
T1 sequence (P15823 whole entry): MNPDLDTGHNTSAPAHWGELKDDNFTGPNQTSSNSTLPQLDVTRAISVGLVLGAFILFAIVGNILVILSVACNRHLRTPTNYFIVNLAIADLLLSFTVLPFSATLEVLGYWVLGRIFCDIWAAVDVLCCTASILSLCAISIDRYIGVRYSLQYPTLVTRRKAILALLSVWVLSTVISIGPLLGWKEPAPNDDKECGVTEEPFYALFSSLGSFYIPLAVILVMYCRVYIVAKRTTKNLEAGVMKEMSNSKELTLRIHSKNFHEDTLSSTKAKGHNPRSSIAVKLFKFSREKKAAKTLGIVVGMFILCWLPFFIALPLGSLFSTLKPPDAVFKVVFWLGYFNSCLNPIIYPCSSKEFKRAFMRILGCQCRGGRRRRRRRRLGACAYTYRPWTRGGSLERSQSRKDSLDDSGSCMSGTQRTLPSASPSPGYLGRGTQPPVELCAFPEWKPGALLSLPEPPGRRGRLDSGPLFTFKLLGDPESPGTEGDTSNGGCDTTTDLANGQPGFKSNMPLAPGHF
T1 sequence (P23944 whole entry): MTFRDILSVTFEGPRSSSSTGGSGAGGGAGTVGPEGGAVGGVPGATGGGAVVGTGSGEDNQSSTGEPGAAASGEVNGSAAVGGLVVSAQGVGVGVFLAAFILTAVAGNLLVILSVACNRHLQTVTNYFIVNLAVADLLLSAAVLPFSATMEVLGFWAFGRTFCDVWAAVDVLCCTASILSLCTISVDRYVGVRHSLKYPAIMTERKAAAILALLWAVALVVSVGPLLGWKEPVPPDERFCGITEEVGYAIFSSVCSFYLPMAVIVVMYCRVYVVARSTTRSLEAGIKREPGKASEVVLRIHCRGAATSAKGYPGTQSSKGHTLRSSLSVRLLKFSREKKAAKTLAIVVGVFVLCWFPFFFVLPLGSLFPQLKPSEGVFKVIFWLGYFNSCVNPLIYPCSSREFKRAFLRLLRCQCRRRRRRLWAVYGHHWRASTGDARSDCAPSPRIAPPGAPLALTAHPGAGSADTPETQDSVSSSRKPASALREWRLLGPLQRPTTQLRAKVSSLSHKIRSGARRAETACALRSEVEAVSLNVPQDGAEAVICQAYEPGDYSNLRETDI
T1 sequence (P43140 whole entry): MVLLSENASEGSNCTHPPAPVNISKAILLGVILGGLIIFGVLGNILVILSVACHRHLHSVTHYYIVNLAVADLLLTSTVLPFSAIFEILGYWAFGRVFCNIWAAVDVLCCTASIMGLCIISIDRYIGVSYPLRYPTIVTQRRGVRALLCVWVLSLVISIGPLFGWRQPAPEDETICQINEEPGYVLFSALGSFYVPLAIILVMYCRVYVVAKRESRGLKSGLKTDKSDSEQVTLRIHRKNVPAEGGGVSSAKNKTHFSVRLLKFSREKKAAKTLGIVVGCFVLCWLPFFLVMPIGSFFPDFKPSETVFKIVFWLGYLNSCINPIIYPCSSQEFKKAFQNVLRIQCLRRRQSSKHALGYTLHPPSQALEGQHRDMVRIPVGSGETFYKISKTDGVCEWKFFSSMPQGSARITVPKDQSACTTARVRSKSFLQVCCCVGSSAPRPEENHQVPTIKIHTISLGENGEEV

[19] = biological target: Serotonin 2 (5-HT2) receptor (Rattus norvegicus) (UniProt P30994+P08909+P14842); assay: Binding affinity towards 5-hydroxytryptamine 2 receptor at 1.0 uM concentration; format: protein assay; how it was run: as §2
Serotonin 2 (5-HT2) receptor (Rattus norvegicus), sequence (P08909 whole entry, looked up): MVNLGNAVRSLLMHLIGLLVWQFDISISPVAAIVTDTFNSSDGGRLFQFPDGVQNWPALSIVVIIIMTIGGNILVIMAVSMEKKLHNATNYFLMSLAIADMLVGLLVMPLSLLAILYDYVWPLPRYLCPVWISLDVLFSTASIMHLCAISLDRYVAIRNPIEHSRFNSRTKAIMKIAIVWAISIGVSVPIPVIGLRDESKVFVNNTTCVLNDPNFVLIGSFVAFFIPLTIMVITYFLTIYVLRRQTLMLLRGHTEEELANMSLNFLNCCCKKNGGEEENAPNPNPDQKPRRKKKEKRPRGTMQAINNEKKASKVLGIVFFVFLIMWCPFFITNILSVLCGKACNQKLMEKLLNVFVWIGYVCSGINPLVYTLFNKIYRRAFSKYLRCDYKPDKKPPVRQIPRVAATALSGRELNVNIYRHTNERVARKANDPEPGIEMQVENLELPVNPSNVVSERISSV
Serotonin 2 (5-HT2) receptor (Rattus norvegicus), sequence (P14842 whole entry, looked up): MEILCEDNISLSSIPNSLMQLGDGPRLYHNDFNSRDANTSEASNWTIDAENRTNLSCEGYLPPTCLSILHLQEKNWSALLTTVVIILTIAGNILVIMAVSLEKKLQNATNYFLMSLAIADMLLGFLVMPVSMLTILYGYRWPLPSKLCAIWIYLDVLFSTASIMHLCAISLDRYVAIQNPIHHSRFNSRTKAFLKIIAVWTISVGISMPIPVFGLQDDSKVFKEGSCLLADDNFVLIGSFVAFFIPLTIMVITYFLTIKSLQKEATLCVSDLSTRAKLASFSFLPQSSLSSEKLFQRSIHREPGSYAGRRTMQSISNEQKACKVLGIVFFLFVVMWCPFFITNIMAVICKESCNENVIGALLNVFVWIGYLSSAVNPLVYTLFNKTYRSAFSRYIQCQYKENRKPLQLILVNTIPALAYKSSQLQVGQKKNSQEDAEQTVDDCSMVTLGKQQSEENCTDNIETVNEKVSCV
Serotonin 2 (5-HT2) receptor (Rattus norvegicus), sequence (P30994 whole entry, looked up): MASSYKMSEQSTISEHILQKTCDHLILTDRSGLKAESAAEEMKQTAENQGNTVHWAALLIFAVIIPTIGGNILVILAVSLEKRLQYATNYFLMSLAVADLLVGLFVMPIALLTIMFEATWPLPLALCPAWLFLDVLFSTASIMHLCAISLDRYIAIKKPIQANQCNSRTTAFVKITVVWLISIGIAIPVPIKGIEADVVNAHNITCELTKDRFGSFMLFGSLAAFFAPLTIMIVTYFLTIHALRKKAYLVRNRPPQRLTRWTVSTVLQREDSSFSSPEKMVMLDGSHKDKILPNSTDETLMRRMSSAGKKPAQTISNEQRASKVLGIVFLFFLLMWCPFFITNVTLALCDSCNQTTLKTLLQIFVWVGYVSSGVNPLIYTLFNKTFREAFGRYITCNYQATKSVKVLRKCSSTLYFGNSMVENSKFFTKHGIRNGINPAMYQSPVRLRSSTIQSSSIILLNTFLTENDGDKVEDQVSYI

Mus musculus [20] = assay: Ability to antagonise intraperitoneal dose; inactive (<10% antagonism) at 30 mgjkg is represented as I-30.; format: functional, organism-based; how it was run: as §1
Mus musculus [21] = species on record: Mus musculus; assay: Gross behavioral effects ascertained in mice; C indicates overt convulsant; format: functional, organism-based; how it was run: as §3
Mus musculus [22] = assay: Ability to antagonise intraperitoneal dose; inactive (<10% antagonism) at 30 mg/kg is represented as I-30.; format: functional, organism-based; parameters: dose 30 mg/kg; how it was run: as §1
[23] = biological target: Adrenergic receptor alpha-1 (Rattus norvegicus) (UniProt P15823+P23944+P43140); assay: Binding affinity towards alpha-1 adrenergic receptor at 1.0 uM concentration; format: protein assay; how it was run: as §2
[24] = biological target: Serotonin 1 (5-HT1) receptor (Rattus norvegicus) (UniProt P28564+P30940+P19327+P28565); assay: Binding affinity towards serotonin S1 receptor at 1.0 uM; format: protein assay; how it was run: as §2
[25] = biological target: Serotonin 2 (5-HT2) receptor (Rattus norvegicus, UniProt P30994+P08909+P14842); assay: Binding affinity towards 5-hydroxytryptamine 2 receptor; format: protein assay

| SMILES | ED50 (Mus musculus [1]) | inhibition [2] | behavior (Mus musculus [3]) | ED50 (Mus musculus [7]) | Ki [10] | inhibition [11] | Inhibition (Rattus norvegicus [12]) | inhibition [13] | Ki [16] | further results |
| --- | --- | --- | --- | --- | --- | --- | --- | --- | --- | --- |
| Br.Oc1cc2c(cc1O)[C@@H]1CCCN1C[C@H]2c1ccccc1 | > 60 mg/kg | 19% | Partial stimulant | > 60 mg/kg |  |  |  |  |  | inhibition [4]: 22%; Ki (D(1A) dopamine receptor): 64 nM; inhibition [5]: 0%; Inhibition (Rattus norvegicus [6]): 35% |
| Br.CC(=O)Nc1ccc([C@@H]2CN3CCC[C@@H]3c3ccccc32)cc1 | 0.037 mg/kg |  |  | 0.042 mg/kg |  |  |  |  |  | behavior (Mus musculus [8]): Significant depressant |
| Fc1ccc([C@@H]2CN3CCC[C@@H]3c3ccccc32)cc1 | ~0.2 mg/kg |  | Partial stimulant | ~0.2 mg/kg | 1.4 nM |  |  |  |  | inhibition [9]: 56% |
| Br.C[C@@]1(c2ccccc2)CN2CCC[C@H]2c2ccccc21 | 22.5 mg/kg |  | Weak | 16.2 mg/kg |  | 19% | 50% | 14% |  |  |
| Br.Oc1cc2c(cc1O)[C@H]1CCCN1C[C@H]2c1ccccc1 | 0.87 mg/kg | 20% |  | 0.53 mg/kg | 10.5 nM |  |  |  | 43.5 nM | behavior (Mus musculus [14]): Stimulant; inhibition [15]: 21%; Ki (D(1A) dopamine receptor): 106 nM; inhibition [17]: 0%; Ki [18]: 87 nM; inhibition [19]: 46% |
| Br.Oc1ccc([C@@H]2CN3CCC[C@@H]3c3ccccc32)cc1O | 0.19 mg/kg | 5% |  | 0.11 mg/kg | 0.81 nM |  |  |  | 10.1 nM | behavior (Mus musculus [14]): Stimulant; inhibition [15]: 26%; Ki (D(1A) dopamine receptor): > 1000 nM; inhibition [17]: 0%; Ki [18]: 675 nM |
| Br.COc1ccc2c(c1)[C@@H]1CCCN1C[C@H]2c1ccccc1 | ~40 mg/kg |  |  | 8 mg/kg | 20.9 nM |  |  |  | 38.9 nM | inhibition [5]: 21%; behavior (Mus musculus [8]): Significant depressant |
| Br.c1ccc([C@H]2Cc3ccccc3[C@@H]3CCCN23)cc1 | ~30 mg/kg |  | Weak | ~3 mg/kg |  | 11% | 36% | -9% |  |  |
| c1ccc([C@H]2CN3CC[C@@H]4CCCC[C@@]43c3ccccc32)cc1 |  |  |  |  |  | 3% | 17% | 9% |  | ED50 (Mus musculus [20]): inactive; behavior (Mus musculus [21]): Overt convulsant; ED50 (Mus musculus [22]): inactive |
| COc1cccc([C@@H]2CN3CCC[C@@H]3c3ccccc32)c1 | ~0.2 mg/kg | 27% | Partial stimulant | 0.07 mg/kg | 0.65 nM |  |  |  | 15.8 nM | inhibition [15]: 37%; inhibition [9]: 40%; inhibition [17]: 1%; inhibition [23]: 87% |
| COc1ccc2c(c1)CN(C)CC2c1ccc(Cl)c(Cl)c1 (centres undefined) [DICLOFENSINE] |  | 27% |  |  | 8.8 nM |  |  |  | 10.9 nM | inhibition [24]: 33%; inhibition [9]: 38%; inhibition [23]: -6%; Ki [25]: 37 nM |
| C[C@@]12CCCN1C[C@@H](c1ccccc1)c1ccccc12 |  |  |  |  |  | 2% | 25% | 23% |  | ED50 (Mus musculus [20]): inactive; behavior (Mus musculus [21]): Overt convulsant; ED50 (Mus musculus [22]): inactive |
